According to ChEMBL document CHEMBL4393724, “Betulin-1,4-quinone hybrids: Synthesis, anticancer activity and molecular docking study with NQO1 enzyme” (Eur J Med Chem, 2019):

Legend:
Assay type in all cases: functional, cell-based; call rule not given here
[1] = test system: MCF7; assay: Antiproliferative activity against human MCF7 cells assessed as reduction in cell viability incubated for 72 hrs by WST1 assay
Procedure, shortened: (§1)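 Cells held at 37 °C under 5% CO2 and seeded at 5 × 10^4 cells/well in DMEM with 10% FCS plus streptomycin and penicillin. Compounds were dissolved in DMSO and exposed for 72 h. WST-1 formazan was read at 450 nm. IC50 was derived from the mean ± SD of at least three independent experiments run in triplicate. Cisplatin served as reference.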

[2] = test system: MDA-MB-231; assay: Antiproliferative activity against human MDA-MB-231 cells assessed as reduction in cell viability incubated for 72 hrs by WST1 assay
[3] = test system: C32; assay: Antiproliferative activity against human C32 cells assessed as reduction in cell viability incubated for 72 hrs by WST1 assay; procedure, shortened: as §1
[4] = test system: SNB-19; assay: Antiproliferative activity against human SNB19 cells assessed as reduction in cell viability incubated for 72 hrs by WST1 assay
[5] = test system: T47D; assay: Antiproliferative activity against human T47D cells assessed as reduction in cell viability incubated for 72 hrs by WST1 assay
[6] = test system: COLO-829; assay: Antiproliferative activity against human COLO829 cells assessed as reduction in cell viability incubated for 72 hrs by WST1 assay
[7] = test system: A549; assay: Antiproliferative activity against human A549 cells assessed as reduction in cell viability incubated for 72 hrs by WST1 assay; conditions: Homo sapiens, A549, 72 h; read-out: IC50; procedure, shortened: as §1
[8] = Homo sapiens, MDA-MB-231, 72 h, read-out: IC50
[9] = Homo sapiens, C32, 72 h, read-out: IC50
[10] = Homo sapiens, MCF7, 72 h, read-out: IC50
[11] = Homo sapiens, SNB-19, 72 h, read-out: IC50
[12] = Homo sapiens, T47D, 72 h, read-out: IC50
[13] = Homo sapiens, COLO-829, 72 h, read-out: IC50

Row | IC50 ([1]; mcf7) | IC50 [2, 8] | IC50 ([5]; t47d) | IC50 ([6]; colo-829) | IC50 [7] | IC50 [1, 10] | IC50 [5, 12] | IC50 [6, 13] | IC50 ([2]; mda-mb-231) | Compound | IC50 [3, 9] | IC50 ([4]; snb-19) | IC50 [4, 11] | IC50 ([3]; c32)
1 | Not Active | 61.2 µM | Not Active | Not Active | 53.9 µM | – | – | – | – | C=C(COC1=C(Cl)C(=O)c2ccccc2C1=O)[C@@H]1CC[C@]2(COC(C)=O)CC[C@]3(C)[C@H](CC[C@@H]4[C@@]5(C)CC[C@H](OC(C)=O)C(C)(C)[C@@H]5CC[C@]43C)[C@@H]12 | 24.7 µM | Not Active | – | –
2 | – | 60.4 µM | – | – | 3.3 µM | 11.6 µM | 12.8 µM | 0.13 µM | – | C=C(COC1=C(Cl)C(=O)c2cccnc2C1=O)[C@@H]1CC[C@]2(COC(C)=O)CC[C@]3(C)[C@H](CC[C@@H]4[C@@]5(C)CC[C@H](OC(C)=O)C(C)(C)[C@@H]5CC[C@]43C)[C@@H]12 | 22.9 µM | – | 62.5 µM | –
3 | Not Active | – | – | Not Active | 10.6 µM | – | 1.47 µM | – | Not Active | C=C(C)[C@@H]1CC[C@]2(COC3=C(Cl)C(=O)c4ccccc4C3=O)CC[C@]3(C)[C@H](CC[C@@H]4[C@@]5(C)CC[C@H](O)C(C)(C)[C@@H]5CC[C@]43C)[C@@H]12 | – | – | 9.49 µM | Not Active
4 | – | 0.11 µM | – | – | 0.84 µM | 0.94 µM | 10.3 µM | 0.12 µM | – | C=C(COC1=C(Cl)C(=O)c2ccc(C)nc2C1=O)[C@@H]1CC[C@]2(COC(C)=O)CC[C@]3(C)[C@H](CC[C@@H]4[C@@]5(C)CC[C@H](OC(C)=O)C(C)(C)[C@@H]5CC[C@]43C)[C@@H]12 | 1.14 µM | Not Active | – | –
5 | – | 5.88 µM | Not Active | – | 0.64 µM | 89.3 µM | – | 93.8 µM | – | C=C(C)[C@@H]1CC[C@]2(COC3=C(Cl)C(=O)c4ccc(C)nc4C3=O)CC[C@]3(C)[C@H](CC[C@@H]4[C@@]5(C)CC[C@H](OC(C)=O)C(C)(C)[C@@H]5CC[C@]43C)[C@@H]12 | 1.33 µM | Not Active | – | –
6 | Not Active | – | – | Not Active | 13.5 µM | – | 86.8 µM | – | Not Active | C=C(C)[C@@H]1CC[C@]2(COC(C)=O)CC[C@]3(C)[C@H](CC[C@@H]4[C@@]5(C)CC[C@H](OC6=C(Cl)C(=O)c7cccnc7C6=O)C(C)(C)[C@@H]5CC[C@]43C)[C@@H]12 | – | Not Active | – | Not Active
7 | Not Active | 11 µM | – | – | 1.62 µM | – | 90.4 µM | 1.13 µM | – | C=C(C)[C@@H]1CC[C@]2(COC3=C(Cl)C(=O)c4ccc(C)nc4C3=O)CC[C@]3(C)[C@H](CC[C@@H]4[C@@]5(C)CC[C@H](O)C(C)(C)[C@@H]5CC[C@]43C)[C@@H]12 | 12.7 µM | Not Active | – | –

Row | Compound | IC50 ([1]; mcf7) | IC50 [2, 8] | IC50 ([5]; t47d) | IC50 ([6]; colo-829) | IC50 [7] | IC50 [1, 10] | IC50 [5, 12] | IC50 [6, 13] | IC50 ([2]; mda-mb-231) | IC50 [3, 9] | IC50 ([4]; snb-19) | IC50 [4, 11] | IC50 ([3]; c32)
8 | C=C(C)[C@@H]1CC[C@]2(CO)CC[C@]3(C)[C@H](CC[C@@H]4[C@@]5(C)CC[C@H](O)C(C)(C)[C@@H]5CC[C@]43C)[C@@H]12 [BETULIN] | – | 96.2 µM | – | Not Active | 59.7 µM | 43.9 µM | 20.7 µM | – | – | – | Not Active | – | Not Active
